# Results: PubChem BioAssay
# Activity calls are given as the source filed them.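 The calls were made as follows, unless noted: active = viability loss from added drug above about 55%, and viability with drug at most 40%, in both replicates (limit read from the data, passing the limit was not always enough); inconclusive = both conditions met in only one replicate; inactive = neither replicate meets both conditions.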
# Assays:
# [1] = SK-BR-3 cell growth inhibitors, pilot screen, 24 h, human (AID 572;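 active = viability at or below 10% of carrier control in both of two separate runs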;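 also: compound exposure lasted between 18 and 24 h rather than exactly 24 h; 100% = carrier-treated control wells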); conditions: SK-BR-3 viability, CellTiter-Glo luminescence, at 10 µM, stronger effect = lower value
# [2] = HUVEC growth inhibition – cell-based, human, primary screen (AID 575;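 active = viability at or below 30% in both replicate assays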;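 also: 100% = median of untreated cell wells with 0.1% DMSO on each plate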); conditions: HUVEC proliferation, CellTiter-Glo luminescence, 72 h; at 10 µM; stronger effect = lower value
# Summary of the method: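 material = primary HUVEC, no more than 12 passages | input = 1250 cells per well | controls = vehicle and MePR control wells | measured by = CTG luminescence | times = 72 h compound incubation | format = collagen-coated 384-well format | read-out = % viability vs DMSO wells | doses = single 10 µM dose, 0.1% DMSO, from 5x medium stock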
# [3] = growth inhibitors of H69AR lung tumor, primary screen, human, duplicate replicates (AID 580;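 active = viability at or under a set limit in both replicates, limit being median viability minus 3 SD, cut at about 48% in these data, passing the limit was not always enough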;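 also: 100% = mean luminescence of untreated wells and 0% = no signal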); conditions: H69AR lung tumor cells viability, ATP luminescence, 72 h; at 10 µM; stronger effect = lower value
# [4] = reversal of MRP1-mediated doxorubicin resistance, pilot screen, H69AR cells, doxorubicin co-treatment (AID 601); conditions: CellTiter-Glo, 72 h, at 10 µM; for differential viability (reversal): stronger effect = higher value
# [5] = 384-well plate pilot, post-Golgi transport modulator project, inhibition of yeast transport mutant growth (AID 636; in the data active = inhibition above about 31%); conditions: absorbance 615 nm, about 18 h, stronger effect = higher value
# [6] = growth suppression of yeast trafficking mutant, preliminary HTS, modulators of trafficking downstream of Golgi apparatus project, 1536-format plate, OD 615 nm (AID 637; in the data active = inhibition above about 30%); conditions: yeast transport mutant growth, absorbance 615 nm, 18 h; stronger effect = higher value
# [7] = H69AR cells + 2 uM doxorubicin, measured here: viability with 2 uM doxorubicin, stronger effect = lower value
# [8] = H69AR cells, compound alone cytotoxicity
Structure (SMILES),viability [1],viability [2],viability [3],differential viability (reversal) ([4]; H69AR cells + 2 uM doxorubicin),"viability [4, 7]","viability [4, 8]",inhibition [5],inhibition [6]
CCC(=O)Nc1ccc(NC(=O)c2ccccn2)cn1,87% (inactive),103% (inactive),98.2% (inactive),13.6% (inactive),84.6%,98.2%,-5.47% (inactive),-8% (inactive)
Cc1cccc(NC(=O)C2CCCN(C(=O)Nc3ccccc3)C2)c1C (centres undefined),88% (inactive),102% (inactive),96.2% (inactive),5.37% (inactive),90.8%,96.2%,-1.04% (inactive),3.11% (inactive)
COc1cccc(CC(=O)Nn2c(C)nc3ccccc3c2=O)c1,83% (inactive),115% (inactive),99.3% (inactive),11.8% (inactive),87.5%,99.3%,-3.07% (inactive),-5.27% (inactive)
COc1ccc(Cn2nnnc2C(c2ccccn2)N2CCN(c3cc(Cl)ccc3C)CC2)cc1 (centres undefined),101% (inactive),73.1% (inactive),77.3% (inactive),-7.71% (inactive),85%,77.3%,-2.43% (inactive),31.6% (active)
CCn1cc(C(=O)NC2CCc3ccccc32)c(=O)c2ccc(C)nc21 (centres undefined),77% (inactive),84.3% (inactive),81.6% (inactive),-10.2% (inactive),91.7%,81.6%,-0.13% (inactive),5.41% (inactive)
COc1ccc(N2C(=O)c3cccc4cccc(c34)C2=O)nn1,82% (inactive),90.8% (inactive),92.3% (inactive),-7.67% (inactive),100%,92.3%,-5.89% (inactive),5.09% (inactive)
CCOC(=O)c1cc(-c2ccccc2)sc1N,129% (inactive),71.1% (inactive),81.3% (inactive),3.5% (inactive),77.8%,81.3%,-6% (inactive),-2% (inactive)
CCc1nc2sc3ccccc3c(=O)c2c(=O)n1Cc1ccco1,73% (inactive),82.6% (inactive),77% (inactive),2.49% (inactive),74.5%,77%,-3.77% (inactive),0.98% (inactive)
CC1=C(C(=O)N2CCOCC2)C(c2ccccc2F)C2=C(CCCC2=O)N1 (centres undefined),110% (inactive),104% (inactive),98.8% (inactive),-2.68% (inactive),101%,98.8%,-2.88% (inactive),0.91% (inactive)
Cc1nn(C)cc1C1C2=C(CC(C)(C)CC2=O)OC2=C1C(=O)CC(C)(C)C2,74% (inactive),110% (inactive),89.8% (inactive),-5.79% (inactive),95.6%,89.8%,-6.62% (inactive),0.18% (inactive)
CN(C)CCOC(c1ccccc1)c1ccccc1,78% (inactive),86.9% (inactive),87.6% (inactive),5.28% (inactive),82.3%,87.6%,-1.69% (inactive),2.5% (inactive)
CC1(C)CN=C(N2CCN(c3ncnc4sc5c(c34)CCCC5)CC2)S1,72% (inactive),54.2% (inactive),77.3% (inactive),-8.36% (inactive),85.6%,77.3%,-1.15% (inactive),0.83% (inactive)
CCOC(=O)c1ccc(NS(=O)(=O)c2ccc3c(c2)CCCN3C(C)=O)cc1,118% (inactive),104% (inactive),89.8% (inactive),-8.91% (inactive),98.7%,89.8%,0.91% (inactive),-0.16% (inactive)
CCCN1Cc2cccc(C(=O)NCc3cccs3)c2C1=O,86% (inactive),111% (inactive),90.6% (inactive),-0.255% (inactive),90.8%,90.6%,-6% (inactive),-1.45% (inactive)
C[C@]12CC[C@@H]3c4ccc(O)cc4C(=O)C[C@H]3[C@@H]1CC[C@@H]2O,103% (inactive),89.2% (inactive),80.6% (inactive),2.45% (inactive),78.2%,80.6%,-0.39% (inactive),2.67% (inactive)
CC(=O)[C@H]1[C@H](C#N)C[C@H]2[C@@H]3CC=C4C[C@@H](O)CC[C@]4(C)[C@H]3CC[C@@]21C,136% (inactive),103% (inactive),87% (inactive),1.78% (inactive),85.2%,87%,-2.73% (inactive),7.33% (inactive)
CC1(C)CC(=O)C(C=NC(CCC(N)=O)C(=O)O)=C(O)C1 (centres undefined),96% (inactive),96.5% (inactive),91.9% (inactive),8.63% (inactive),83.3%,91.9%,-8.22% (inactive),0.18% (inactive)

Structure (SMILES),viability [1],viability [2],viability [3],differential viability (reversal) ([4]; H69AR cells + 2 uM doxorubicin),"viability [4, 7]","viability [4, 8]",inhibition [5],inhibition [6]
O=S(=O)(c1cccc2c(S(=O)(=O)N3CCCC3)cccc12)N1CCCC1,72% (inactive),107% (inactive),93.5% (inactive),5.26% (inactive),88.2%,93.5%,-9.18% (inactive),-0.55% (inactive)
C=CCn1c(SCC(=O)NCC2CCCO2)nc2scc(-c3ccco3)c2c1=O (centres undefined),112% (inactive),88.2% (inactive),92.9% (inactive),-1.34% (inactive),94.2%,92.9%,-3.84% (inactive),2.58% (inactive)
Cn1c(=O)cc(SCC(=O)NCc2cccnc2)c2ccccc21,92% (inactive),109% (inactive),92.7% (inactive),8.73% (inactive),83.9%,92.7%,-6.8% (inactive),-1.82% (inactive)
NC(=O)C1CCN(c2nc(-c3ccccc3)nc3ccccc23)CC1,114% (inactive),77.2% (inactive),66.3% (inactive),-2.88% (inactive),69.2%,66.3%,-3.15% (inactive),-4.03% (inactive)
O=C(Cn1cnc2c(cnn2-c2ccc(F)cc2)c1=O)N1CCN(c2ccccc2)CC1,97% (inactive),94% (inactive),70.3% (inactive),4.54% (inactive),65.8%,70.3%,0.39% (inactive),-5.57% (inactive)
c1coc(CN2CN=C(Nc3nc4ccccc4s3)NC2)c1,91% (inactive),115% (inactive),96.4% (inactive),-0.14% (inactive),96.5%,96.4%,-2.3% (inactive),-4.18% (inactive)
CCN(C(=O)c1c(OC)cccc1OC)c1nnc(-c2cccnc2)s1,95% (inactive),87.7% (inactive),92.7% (inactive),1.89% (inactive),90.8%,92.7%,-5.81% (inactive),-7.82% (inactive)
COc1cccc(NC(=O)c2ccccc2NS(C)(=O)=O)c1,86% (inactive),91.8% (inactive),91.9% (inactive),4.45% (inactive),87.5%,91.9%,-5.89% (inactive),-3.45% (inactive)
COc1nc(NCCc2ccc(OC)c(OC)c2)nc(NC(C)(C)CO)n1,96% (inactive),113% (inactive),95.5% (inactive),7.75% (inactive),87.8%,95.5%,-3.38% (inactive),-1.31% (inactive)
CC(=O)Nc1ccc(S(=O)(=O)N(C2=NCC(C)S2)c2ccccc2)cc1 (centres undefined),85% (inactive),80.3% (inactive),91.7% (inactive),1.89% (inactive),89.8%,91.7%,-2.47% (inactive),-4.35% (inactive)
N#CC1=C(N)Oc2c(ccc3cccnc23)C1c1cccnc1 (centres undefined),111% (inactive),60% (inactive),15.1% (active),-10.9% (inactive),26%,15.1%,-7.53% (inactive),5% (inactive)
CC(C)(C)n1ncc2c(=O)n(CC(=O)NCc3ccccc3)cnc21,90% (inactive),54.7% (inactive),15.5% (active),-48.5% (inactive),63.9%,15.5%,-1.2% (inactive),-1.27% (inactive)
Cc1ccc(-n2nc3cc(Cl)c(NC(=O)c4ccco4)cc3n2)cc1,116% (inactive),92.6% (inactive),42.7% (active),-5.97% (inactive),48.7%,42.7%,-7.53% (inactive),2.7% (inactive)
Cc1c(C(=O)NCc2ccoc2)oc2ccc3c(c12)C(=O)CC(C)(C)O3,129% (inactive),75.1% (inactive),76.2% (inactive),-2.74% (inactive),78.9%,76.2%,-0.52% (inactive),3.77% (inactive)
CCOc1ccc(N2CC(C(=O)NCCc3ccc(OC)c(OC)c3)CC2=O)cc1 (centres undefined),108% (inactive),97.6% (inactive),94.5% (inactive),3.03% (inactive),91.4%,94.5%,-11% (inactive),2.26% (inactive)
COc1ccc(-c2noc(CSc3nc4ccccc4c(=O)n3-c3ccccc3)n2)cc1OC,69% (inactive),110% (inactive),87.1% (inactive),6.39% (inactive),80.7%,87.1%,-9.04% (inactive),-0.55% (inactive)
